BindingDB's records for doi:10.1016/j.bmcl.2009.02.010 (Konkuk University, 2009)

Key:
[1] = target: T1, Replicase polyprotein 1ab (Severe acute respiratory syndrome coronavirus, UniProt P0C6X7); test: Inhibition of ATPase activity of SCV helicase assessed as phosphate release by colorimetric assay
How it was run: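 Purified SCV NTPase/helicase (400 nM in 50 mM Tris/HCl pH 6.6) preincubated with compounds for 5 min at rt. Stopped with malachite green/molybdate reagent in 1 M HCl. A620 read after 5 min, with phosphate from a standard curve.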

[2] = target: T1, Replicase polyprotein 1ab; test: Inhibition of SCV helicase assessed as duplex-DNA unwinding by FRET based assay
How it was run: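 Substrate was 25-bp dsDNA with a 20-dT 5′-overhang. SCV helicase (150 nM in 20 mM HEPES pH 7.4) preincubated with compounds for 5 min at rt. Started with 5X reaction solution (5 mM MgCl2, 45 mM ATP, 25 mM DTT, 100 nM dsDNA substrate as 5X concentrations), then 2 min at 37 °C. Stopped with EDTA plus unmodified trap oligomer, with FRET read-out.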

Compound	IC50 [1] [µM]	IC50 [2] [µM]
O=C(O)C(=O)CC(=O)c1cccc(OCc2ccccc2)c1	> 50	> 50
O=C(O)C(=O)CC(=O)c1ccccc1OCc1ccccc1	> 50	> 50
O=C(O)C(=O)CC(=O)c1ccc(OCc2ccc(Cl)cc2)cc1 [4-(4-(4-chlorobenzyloxy)phenyl)-2-hydroxy-4-oxobut-2-enoic acid]	> 50	> 50
